Experimental data from paper PMC4134686 (Journal of the American Chemical Society, 2013).

How the values were obtained:
Assay in all cases: isothermal titration calorimetry
Assay type in all cases: binding
[1] = molecular target: BsSecA (Bacillus subtilis, UniProt P28366, E208Q)
Procedure, shortened: (§1)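 Full-length native-sequence SecA purified by ion-exchange, hydrophobic and gel-filtration chromatography, then dialysed >18 h against TKM (50 mM Tris-HCl pH 8.0, 50 mM KCl, 5 mM MgCl₂) with 3 buffer changes. Mg-ADP dissolved in final dialysate and titrated at 25 °C into 20 μM WT BsSecA, 30 μM E208Q BsSecA or 10 μM WT EcSecA.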

[2] = molecular target: BsSecA (Bacillus subtilis, UniProt P28366)
Procedure, shortened: as §1

[3] = molecular target: EcSecA (Escherichia coli, UniProt P10408)
Procedure, shortened: as §1

## Nc1ncnc2c1ncn2[C@@H]1O[C@H](COP(=O)(O)OP(=O)(O)O)[C@@H](O)[C@H]1O [Mg-ADP]
[1]
  Kd: 7700 ± 300 nM
[2]
  Kd: 180 ± 10 nM
[3]
  Kd: 62 ± 4 nM
